Activity calls are given as the source filed them. The calls are words filed in the database; no cut-off is given here.
How the values were obtained:
HepG2 [1] = assay: Cytotoxicity against human HepG2 cells; assay type: cell-based
ASPC1 = assay: Cytotoxicity against human AsPC1 cells; assay type: cell-based
HepG2 [2] = assay: Antidiabetic activity in human HepG2 cells assessed as increase in glucose consumption at 50 uM by glucose oxidase method; assay type: functional, cell-based
Procedure, shortened: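 HepG2 cells grown in DMEM with 10% FBS and 1% penicillin/streptomycin at 37 °C under 5% CO2. Cells were treated with 50 μM test compound or 0.1% DMSO vehicle. Glucose remaining in the culture supernatant was measured with a glucose oxidase–peroxidase kit.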

BXPC-3 = assay: Cytotoxicity against human BxPC3 cells; assay type: cell-based
Panc02 = assay: Cytotoxicity against mouse Panc02 cells; assay type: cell-based
CT26 = assay: Cytotoxicity against mouse CT26 cells; assay type: cell-based
HepG2 [3] = assay: Effect on 2-NBDG uptake in insulin-resistant human HepG2 cells at 0.2 uM pretreated with insulin for 24 hrs followed by compound addition incubated for 24 hrs and subsequent 2-NBDG measured after 30 mins by propidium iodide staining based flow cytometry analysis (reference value: 33.4 %); assay type: functional
HepG2 [4] = assay: Effect on 2-NBDG uptake in insulin-resistant human HepG2 cells at 1 uM pretreated with insulin for 24 hrs followed by compound addition incubated for 24 hrs and subsequent 2-NBDG measured after 30 mins by propidium iodide staining based flow cytometry analysis (reference value: 33.4 %); assay type: functional
HepG2 [5] = assay: Effect on 2-NBDG uptake in insulin-resistant human HepG2 cells at 10 uM pretreated with insulin for 24 hrs followed by compound addition incubated for 24 hrs and subsequent 2-NBDG measured after 30 mins by propidium iodide staining based flow cytometry analysis (reference value: 33.4 %); assay type: functional
HepG2 [6] = assay: Effect on 2-NBDG uptake in insulin-resistant human HepG2 cells at 25 uM pretreated with insulin for 24 hrs followed by compound addition incubated for 24 hrs and subsequent 2-NBDG measured after 30 mins by propidium iodide staining based flow cytometry analysis (reference value: 33.4 %); assay type: functional
HepG2 [7] = assay: Increase in PCK2 gene expression in insulin-resistant human HepG2 cells at 10 uM using SYBR-green based qRT-PCR analysis; assay type: functional, cell-based
HepG2 [8] = assay: Increase in FGF21 gene expression in insulin-resistant human HepG2 cells using SYBR-green based qRT-PCR analysis; assay type: functional, cell-based
Procedure, shortened: (§1)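 HepG2 cells were made insulin-resistant with 0.1 units/mL insulin in serum-free DMEM for 24 h, then treated with compound at several doses (5–25 μM range) against a 1% DMSO vehicle control. Transcript levels of the target genes were quantified by qRT-PCR.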

HepG2 [9] = assay: Increase in FGF21 gene expression in insulin-resistant human HepG2 cells at 10 uM using SYBR-green based qRT-PCR analysis; assay type: functional, cell-based; procedure, shortened: as §1
HepG2 [10] = assay: Effect on 2-NBDG uptake in insulin-resistant human HepG2 cells at 50 uM pretreated with insulin for 24 hrs followed by compound addition incubated for 24 hrs and subsequent 2-NBDG measured after 30 mins by propidium iodide staining based flow cytometry analysis (reference value: 65.4 %); assay type: functional
HepG2 [11] = assay: Effect on 2-NBDG uptake in insulin-resistant human HepG2 cells at 500 uM pretreated with insulin for 24 hrs followed by compound addition incubated for 24 hrs and subsequent 2-NBDG measured after 30 mins by propidium iodide staining based flow cytometry analysis (reference value: 65.4 %); assay type: functional
HepG2 [12] = assay: Effect on 2-NBDG uptake in insulin-resistant human HepG2 cells at 750 uM pretreated with insulin for 24 hrs followed by compound addition incubated for 24 hrs and subsequent 2-NBDG measured after 30 mins by propidium iodide staining based flow cytometry analysis (reference value: 65.4 %); assay type: functional
HepG2 [13] = assay: Effect on 2-NBDG uptake in insulin-resistant human HepG2 cells at 1000 uM pretreated with insulin for 24 hrs followed by compound addition incubated for 24 hrs and subsequent 2-NBDG measured after 30 mins by propidium iodide staining based flow cytometry analysis analysis (reference value: 65.4 %); assay type: functional

| Structure (SMILES) | Activity (HepG2 [1]) | Activity (ASPC1) | Activity (HepG2 [2]) | Activity (BXPC-3) | Activity (Panc02) | Activity (CT26) | Activity (HepG2 [3]) [%] | Activity (HepG2 [4]) [%] | Activity (HepG2 [5]) [%] | Activity (HepG2 [6]) [%] | Activity (HepG2 [7]) | Activity (HepG2 [8]) | Activity (HepG2 [9]) | Activity (HepG2 [10]) [%] | Activity (HepG2 [11]) [%] | Activity (HepG2 [12]) [%] | Activity (HepG2 [13]) [%] |
| --- | --- | --- | --- | --- | --- | --- | --- | --- | --- | --- | --- | --- | --- | --- | --- | --- | --- |
| COn1ccc2c(c1=O)[C@H]1[C@@H](C[C@H](C)C[C@@H]1C)[C@H](C)O2 | Non-Toxic | Non-Toxic | Active | Non-Toxic | Non-Toxic | Non-Toxic | 45.1 | 47.5 | 53.6 | 46.9 | Active | Dose-dependent effect | Active | – | – | – | – |
| CN(C)C(=N)NC(=N)N [METFORMIN] | – | – | – | – | – | – | – | – | – | – | – | – | – | 31.9 | 42.5 | 46.1 | 45.6 |

Source: ChEMBL document CHEMBL4334489, “Asperpyridone A: An Unusual Pyridone Alkaloid Exerts Hypoglycemic Activity through the Insulin Signaling Pathway” (J Nat Prod, 2019)
